From PMC8144927 (Virology, 2021)

Target: angiotensin-converting enzyme 2 (ACE2) (Homo sapiens, UniProt Q9BYF1)
Assay: SPR
Assay type: binding
In short: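 Nitrilotriacetic acid (NTA) sensor chip surface primed and charged with Ni2+ by sequential injection of 200 mM imidazole and 40 mM NiCl2. His6-tagged ACE2 protein at 20 μg/mL captured on the chip, with test compound as analyte. Supporting ACE2h cell membrane chromatography: 10.0 mm × 2.0 mm column, 37 °C, 0.2 mL/min, 2 mM phosphate-buffered saline (pH 7.4), detection at 284 nm.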

Chain of angiotensin-converting enzyme 2 (ACE2) (Q9BYF1 18-805): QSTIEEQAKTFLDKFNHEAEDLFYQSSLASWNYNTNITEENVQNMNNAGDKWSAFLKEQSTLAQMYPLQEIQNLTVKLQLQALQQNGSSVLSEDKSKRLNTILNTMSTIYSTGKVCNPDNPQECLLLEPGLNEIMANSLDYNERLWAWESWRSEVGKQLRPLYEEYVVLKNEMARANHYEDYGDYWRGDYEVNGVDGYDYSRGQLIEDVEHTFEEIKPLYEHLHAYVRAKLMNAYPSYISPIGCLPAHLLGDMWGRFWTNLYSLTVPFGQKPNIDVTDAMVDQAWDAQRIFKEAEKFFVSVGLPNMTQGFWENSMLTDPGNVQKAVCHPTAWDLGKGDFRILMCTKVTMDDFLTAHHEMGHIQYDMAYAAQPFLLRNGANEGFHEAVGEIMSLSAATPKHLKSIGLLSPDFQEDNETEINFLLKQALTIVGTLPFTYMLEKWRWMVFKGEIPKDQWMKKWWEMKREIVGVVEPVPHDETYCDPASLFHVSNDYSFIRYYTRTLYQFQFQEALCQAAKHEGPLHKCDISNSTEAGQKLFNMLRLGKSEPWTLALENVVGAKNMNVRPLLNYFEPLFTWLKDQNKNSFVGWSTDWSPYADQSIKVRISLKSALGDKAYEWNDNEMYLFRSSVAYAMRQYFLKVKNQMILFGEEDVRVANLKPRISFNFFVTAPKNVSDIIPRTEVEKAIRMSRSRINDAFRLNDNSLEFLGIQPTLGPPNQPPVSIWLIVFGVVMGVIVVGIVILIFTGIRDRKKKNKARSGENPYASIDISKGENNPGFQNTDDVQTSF

## CN1CCCC(n2nc(Cc3ccc(Cl)cc3)c3ccccc3c2=O)CC1 (stereo not shown) [azelastine]
  Kd: 258 nM
